Results on one molecule are retold here after ChEMBL document CHEMBL3525945, “Metabolic switching of BILR 355 in the presence of ritonavir. II. Uncovering novel contributions by gut bacteria and aldehyde oxidase” (Drug Metab Dispos, 2012).

Data set [1] concerns the target T1, Cytochrome P450 3A4 (Homo sapiens, UniProt P08684). As to the kind of experiment: Activity at recombinant CYP3A4 (unknown origin) expressed in baculovirus-infected insect cells assessed as enzyme-mediated drug depletion by measuring compound level at 10 uM after 4 mins by LC-MS/MS analysis in presence of NADPH. In kind it is ADME. The gist of the method: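 rCYP3A4 (5 pmol/mL) incubated with BILR 402 at 1 or 10 μM in 0.1 M potassium phosphate/5 mM MgCl2, pH 7.4, with NADPH at 37 °C. Remaining BILR 402 and BILR 355 formed were read at 4 min by LC-MS/MS against a labelled internal standard.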

Data set [2] can be described thus: Drug metabolism in human liver S9 fraction assessed as BILR355 formation at 10 uM by LC-MS/MS analysis in absence of NADPH. In kind it is ADME. Conditions: s9, 10 µM. An outline of the steps:
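BILR 402 (10 μM final) was incubated with human liver S9 or cytosol (1 mg/mL protein) in 0.05 M potassium phosphate pH 7.4 at 37 °C. Runs were done with or without 2.5 mM NADPH. Samples at 10, 20, 30 and 60 min were quenched in nevirapine/acetonitrile, filtered and analysed by LC-MS/MS; duplicate.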

In another data set the target is T2, Cytochrome P450 2B6 (Homo sapiens, UniProt P20813).
T2 sequence (P20813 whole entry): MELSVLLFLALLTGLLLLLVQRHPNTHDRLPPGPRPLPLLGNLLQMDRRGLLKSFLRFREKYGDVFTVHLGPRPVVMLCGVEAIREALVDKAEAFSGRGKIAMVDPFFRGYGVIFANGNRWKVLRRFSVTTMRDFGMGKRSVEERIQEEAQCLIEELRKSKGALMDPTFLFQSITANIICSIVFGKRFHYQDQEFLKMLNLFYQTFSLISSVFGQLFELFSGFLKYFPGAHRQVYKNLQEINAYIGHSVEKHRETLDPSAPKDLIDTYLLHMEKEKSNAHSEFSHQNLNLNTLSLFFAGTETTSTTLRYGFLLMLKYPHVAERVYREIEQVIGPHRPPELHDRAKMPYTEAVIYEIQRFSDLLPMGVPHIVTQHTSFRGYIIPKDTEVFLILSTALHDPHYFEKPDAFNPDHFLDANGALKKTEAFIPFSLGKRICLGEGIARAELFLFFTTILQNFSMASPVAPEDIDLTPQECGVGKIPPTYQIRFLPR
Kind of data set: Activity at recombinant CYP2B6 (unknown origin) expressed in baculovirus-infected insect cells assessed as enzyme-mediated drug depletion at 1 to 10 uM by LC-MS/MS analysis in presence of NADPH. Format: ADME. An outline of the steps:
(§1)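 BILR 402 (1 or 10 μM) with baculovirus/insect-cell recombinant CYPs, levels scaled to average liver content (1A2 2, 2A6 1, 2B6 0.1, 2C9 1.5, 2C19 1.5, 2D6 0.3, 3A4 5 pmol/mL). Buffer 0.1 M potassium phosphate, 5 mM MgCl2, pH 7.4; 2.5 mM NADPH; 37 °C. Non-transfected insect microsomes served as controls. Aliquots taken 0.5–30 min and acetonitrile-quenched; depletion measured by LC-MS/MS with isotope-labelled internal standard.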

Another data set has as its system Liver cytosol. As to the kind of experiment: Drug metabolism in human liver cytosol assessed as BILR516-18O and BILR516-16O metabolite formation at 5 uM after 60 mins by 18O incorporation based LC-MS/MS analysis. Format: ADME, tissue-based. Conditions: 1 h. An outline of the steps:
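BILR 402 (5 μM final) was incubated with human liver cytosol in 0.05 M potassium phosphate buffer made with 100% H2^16O or H2^16O/H2^18O 82:18 (v/v), at 37 °C without NADPH. […] The M+2 isotope contribution was subtracted before calculating peak-area ratios; n=2.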

A further data set deals with T3, Aldehyde oxidase (Homo sapiens, UniProt Q06278).
T3 sequence (Q06278 whole entry): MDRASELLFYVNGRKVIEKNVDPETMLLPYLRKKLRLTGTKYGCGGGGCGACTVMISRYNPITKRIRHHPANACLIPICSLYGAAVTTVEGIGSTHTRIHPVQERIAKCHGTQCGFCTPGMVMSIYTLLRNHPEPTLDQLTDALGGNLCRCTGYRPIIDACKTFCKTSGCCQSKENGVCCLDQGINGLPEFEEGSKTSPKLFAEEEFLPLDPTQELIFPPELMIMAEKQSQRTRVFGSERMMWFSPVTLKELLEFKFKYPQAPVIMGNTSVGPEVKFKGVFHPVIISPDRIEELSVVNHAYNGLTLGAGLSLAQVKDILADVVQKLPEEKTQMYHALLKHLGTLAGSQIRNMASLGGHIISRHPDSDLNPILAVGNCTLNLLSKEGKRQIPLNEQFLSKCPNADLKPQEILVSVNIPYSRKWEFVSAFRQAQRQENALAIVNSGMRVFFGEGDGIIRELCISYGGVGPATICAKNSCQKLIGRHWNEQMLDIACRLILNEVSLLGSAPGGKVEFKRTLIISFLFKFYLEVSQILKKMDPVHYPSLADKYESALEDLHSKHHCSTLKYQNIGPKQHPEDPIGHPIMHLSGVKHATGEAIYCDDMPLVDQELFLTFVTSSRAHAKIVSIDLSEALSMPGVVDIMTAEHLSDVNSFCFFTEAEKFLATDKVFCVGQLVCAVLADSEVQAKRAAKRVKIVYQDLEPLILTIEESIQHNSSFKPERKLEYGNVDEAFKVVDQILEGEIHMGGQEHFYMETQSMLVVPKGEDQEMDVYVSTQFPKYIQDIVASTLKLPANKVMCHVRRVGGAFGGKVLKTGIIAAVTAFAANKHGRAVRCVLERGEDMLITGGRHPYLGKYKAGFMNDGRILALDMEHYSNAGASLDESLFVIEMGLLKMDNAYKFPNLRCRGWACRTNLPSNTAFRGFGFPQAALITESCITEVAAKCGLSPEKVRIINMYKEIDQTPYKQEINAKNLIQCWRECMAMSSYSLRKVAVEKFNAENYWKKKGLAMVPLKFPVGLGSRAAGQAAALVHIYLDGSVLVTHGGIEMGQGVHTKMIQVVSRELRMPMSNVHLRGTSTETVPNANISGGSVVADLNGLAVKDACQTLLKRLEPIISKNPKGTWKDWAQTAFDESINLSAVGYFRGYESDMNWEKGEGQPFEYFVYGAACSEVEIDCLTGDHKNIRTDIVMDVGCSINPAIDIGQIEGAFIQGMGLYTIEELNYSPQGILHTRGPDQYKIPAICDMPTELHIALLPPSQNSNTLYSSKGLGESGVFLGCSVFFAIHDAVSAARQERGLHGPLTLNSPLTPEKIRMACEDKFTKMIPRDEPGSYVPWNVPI
As to the kind of experiment: Activity at human recombinant AO expressed in Escherichia coli cells assessed as enzyme-mediated BILR516 metabolite formation at 5 uM by LC-MS/MS analysis. In kind it is ADME. The gist of the method: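 BILR 402 (5 μM final) incubated with cytosolic extract of E. coli expressing human AO, or control E. coli cytosol lacking AO, 0.1 mg/mL protein, 0.05 M potassium phosphate pH 7.4, 37 °C.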

In data set [3] the target is T1, Cytochrome P450 3A4. Kind of data set: Activity at recombinant CYP3A4 (unknown origin) expressed in baculovirus-infected insect cells assessed as enzyme-mediated drug depletion at 1 to 10 uM by LC-MS/MS analysis in presence of NADPH. In kind it is ADME. Conditions: TDE = time-dependent effect. The gist of the method: as §1

T1 sequence (P08684 whole entry): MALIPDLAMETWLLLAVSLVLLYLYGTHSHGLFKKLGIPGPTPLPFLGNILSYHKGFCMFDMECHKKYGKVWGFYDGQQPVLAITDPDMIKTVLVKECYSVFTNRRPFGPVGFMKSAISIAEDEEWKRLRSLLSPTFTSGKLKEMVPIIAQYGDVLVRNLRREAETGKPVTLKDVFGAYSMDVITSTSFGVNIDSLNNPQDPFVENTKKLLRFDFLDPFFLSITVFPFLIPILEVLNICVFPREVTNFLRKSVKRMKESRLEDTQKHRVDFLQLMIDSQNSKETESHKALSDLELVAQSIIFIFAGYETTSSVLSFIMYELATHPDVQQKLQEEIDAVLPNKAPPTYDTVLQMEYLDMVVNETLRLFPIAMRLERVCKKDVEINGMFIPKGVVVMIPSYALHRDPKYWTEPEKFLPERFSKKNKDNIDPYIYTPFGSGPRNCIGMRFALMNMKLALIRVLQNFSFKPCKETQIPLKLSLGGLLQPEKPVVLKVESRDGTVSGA

With `CCN1c2ncc(CCOc3ccnc4ccccc34)cc2C(=O)N(C)c2cccnc21`, the Drug metabolism is 5 µM on Cytochrome P450 3A4 [1]; “metabolite_not_detected” in data set [2]; “metabolite_not_detected” on Cytochrome P450 2B6; “metabolite_detected” in the data set on Liver cytosol; “metabolite_detected” at Aldehyde oxidase; “tde” on Cytochrome P450 3A4 [3].
